Reference: ChEMBL document CHEMBL5252534, “Discovery of a Noncovalent, Mutant-Selective Epidermal Growth Factor Receptor Inhibitor” (J Med Chem, 2016)
Converted amounts (≈) assume the structure as drawn. The source made the active and inactive calls. The calls are words filed in the database; no cut-off is given here.

Key:
[1] = biological target: T1, Epidermal growth factor receptor (Homo sapiens, UniProt P00533); assay: Inhibition of EGFR autophosphorylation in human NCI-H292 cells harboring harboring wild type EGFR preincubated for 60 mins followed by EGF stimulation and measured after 8 mins by SULFO-TAG based electrochemiluminescent assay; format: cell-based
Target sequence in this assay (P00533 25-1210 limits assumed, stated change not applied): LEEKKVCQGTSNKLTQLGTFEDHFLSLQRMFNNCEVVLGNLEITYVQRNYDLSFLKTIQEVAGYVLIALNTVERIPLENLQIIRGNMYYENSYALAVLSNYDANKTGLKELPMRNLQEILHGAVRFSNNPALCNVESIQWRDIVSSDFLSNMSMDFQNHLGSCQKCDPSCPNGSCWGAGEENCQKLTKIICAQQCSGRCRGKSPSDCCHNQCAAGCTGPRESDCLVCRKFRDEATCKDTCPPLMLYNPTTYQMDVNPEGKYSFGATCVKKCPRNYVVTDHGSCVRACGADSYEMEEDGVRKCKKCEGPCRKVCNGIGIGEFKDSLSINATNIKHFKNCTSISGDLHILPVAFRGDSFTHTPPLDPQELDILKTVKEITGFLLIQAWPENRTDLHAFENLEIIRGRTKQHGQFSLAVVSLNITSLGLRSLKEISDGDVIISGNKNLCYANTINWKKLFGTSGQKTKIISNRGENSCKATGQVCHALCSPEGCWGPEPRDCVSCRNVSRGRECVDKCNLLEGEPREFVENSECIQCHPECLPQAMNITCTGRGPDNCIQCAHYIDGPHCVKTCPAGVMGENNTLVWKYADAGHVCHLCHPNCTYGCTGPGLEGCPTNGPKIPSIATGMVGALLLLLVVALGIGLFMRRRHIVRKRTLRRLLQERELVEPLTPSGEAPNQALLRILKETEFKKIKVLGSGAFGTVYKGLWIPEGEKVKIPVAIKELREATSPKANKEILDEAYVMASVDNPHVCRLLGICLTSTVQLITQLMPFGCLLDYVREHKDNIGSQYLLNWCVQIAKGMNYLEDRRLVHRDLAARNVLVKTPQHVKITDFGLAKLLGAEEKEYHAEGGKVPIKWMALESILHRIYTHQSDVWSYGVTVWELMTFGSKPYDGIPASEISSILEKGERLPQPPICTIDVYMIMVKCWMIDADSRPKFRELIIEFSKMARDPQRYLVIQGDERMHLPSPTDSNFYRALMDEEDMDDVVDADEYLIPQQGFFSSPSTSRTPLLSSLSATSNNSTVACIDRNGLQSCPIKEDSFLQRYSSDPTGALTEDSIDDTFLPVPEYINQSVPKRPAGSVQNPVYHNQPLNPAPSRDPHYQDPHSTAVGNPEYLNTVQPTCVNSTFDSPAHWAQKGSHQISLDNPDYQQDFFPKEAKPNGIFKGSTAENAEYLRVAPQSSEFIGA

[2] = biological target: T2, Epidermal growth factor receptor (Homo sapiens, UniProt P00533, L858R/T790M); format: cell-based, NCI-H1975
[3] = biological target: T3, Epidermal growth factor receptor (Homo sapiens, UniProt P00533, 746-750DEL/T790M); format: cell-based, PC-9/ER1
[4] = Apparent permeability across apical to basolateral side in dog MDCK cells; format: ADME, cell-based, Canis lupus familiaris
[5] = Clearance in human liver microsomes; format: ADME, Microsome
How it was run: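 Incubation with human liver microsomes; intrinsic clearance scaled to predicted hepatic clearance as Clhep = (Q × Clint)/(Q + Clint), where Q is liver blood flow.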

[6] = Aqueous kinetic solubility of compound in PBS buffer at pH 7.4 at 100 uM incubated for 24 hrs by LC/CLND analysis; format: physicochemical; details: read-out: Kinetic_solubility
How it was run: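 Kinetic aqueous solubility measured at pH 7.4.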

[7] = Clearance in human hepatocyte; format: ADME, cell-based; details: hepatocytes
How it was run: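 Cryopreserved human hepatocytes used; intrinsic clearance converted to predicted hepatic clearance as (Q × Clint)/(Q + Clint) using liver blood flow Q.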

[8] = biological target: T4, Epidermal growth factor receptor (Homo sapiens, UniProt P00533, 746-750DEL); format: cell-based, PC-9
[9] = biological target: T3, Epidermal growth factor receptor; assay: Inhibition of human EGFR T790M/del (746 to 750 residues) mutant assessed as apparent inhibition constant using Fl-EEPLYWSFPAKKK-CONH2 peptide as substrate preincubated for 30 mins followed by addition of substrate and measured after 30 mins by Morrison plot analysis; details: read-out: Ki(app)
How it was run: (§1)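 Biochemical kinase Ki determination; reported values are geometric means of at least two independent experiments.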

[10] = biological target: T4, Epidermal growth factor receptor; assay: Inhibition of human EGFR del (746 to 750) mutant assessed as apparent inhibition constant using Fl-EEPLYWSFPAKKK-CONH2 as substrate preincubated for 30 mins followed by addition of substrate and measured after 30 mins by Morrison plot analysis; details: read-out: Ki(app); how it was run: as §1
[11] = biological target: Epidermal growth factor receptor (Homo sapiens, UniProt P00533, L858R); assay: Inhibition of human EGFR L858R mutant assessed as apparent inhibition constant using Fl-EEPLYWSFPAKKK-CONH2 peptide as substrate preincubated for 30 mins followed by addition of substrate and measured after 30 mins by Morrison plot analysis; details: read-out: Ki(app); how it was run: as §1
[12] = biological target: T1, Epidermal growth factor receptor; assay: Inhibition of wild type human EGFR assessed as apparent inhibition constant using Fl-EEPLYWSFPAKKK-CONH2 as substrate preincubated for 30 mins followed by addition of substrate and measured after 30 mins by Morrison plot analysis; details: read-out: Ki(app)
[13] = biological target: T2, Epidermal growth factor receptor; assay: Inhibition of human EGFR T790M/L858R double mutant assessed as apparent inhibition constant using Fl-EEPLYWSFPAKKK-CONH2 as peptide substrate preincubated for 30 mins followed by addition of substrate and measured after 30 mins by Morrison plot analysis; details: read-out: Ki(app)
[14] = Clearance in dog plasma at 1 mg/kg,iv; format: ADME, organism-based, Canis lupus familiaris
How it was run: (§2)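 Single intravenous dose as a solution in 10/35/55 ethanol/PEG/water (mouse 5 mg kg−1; dog 1 mg kg−1); plasma clearance and steady-state volume of distribution derived from the plasma profile.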

[15] = tested on: Epidermal growth factor receptor (Homo sapiens), P00533 [L858R,T790M]; assay: In vivo inhibition of EGFR L858R/T790M double mutant in SCID mouse xenografted with human NCI-H1975 cells assessed as reduction in ERK1/2 phosphorylation at 100 mg/kg, po and measured after 16 hrs by MSD assay; format: functional, organism-based
How it was run: (§3)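 H1975 tumor-bearing mice given a single oral dose of 50 or 100 mg/kg; tumors collected at set times; phospho-EGFR, ERK and AKT measured by MSD immunoassay; four animals per group, individual animals plotted.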

[16] = tested on: Epidermal growth factor receptor (Homo sapiens), P00533 [L858R,T790M]; assay: In vivo inhibition of EGFR L858R/T790M double mutant in SCID mouse xenografted with human NCI-H1975 cells assessed as reduction in AKT phosphorylation at S473 residue at 100 mg/kg, po and measured after 16 hrs by MSD assay; format: functional, organism-based; how it was run: as §3
[17] = Oral bioavailability in mouse at 25 mg/kg; format: ADME, organism-based; details: in vivo
How it was run: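 Mouse dosed orally at 25 mg kg−1 as a solution in corn oil; bioavailability compared against the iv arm (5 mg kg−1 in ethanol/PEG/water).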

[18] = Clearance in mouse plasma at 5 mg/kg,iv; format: ADME, organism-based; how it was run: as §2
[19] = Oral bioavailability in dog at 2 mg/kg; format: ADME, organism-based, Canis lupus familiaris; details: in vivo
How it was run: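 Dog dosed orally at 2 mg kg−1 as a suspension in MCT; bioavailability compared against iv dosing at 1 mg kg−1 in ethanol/PEG/water.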

PC-9 = assay: Antiproliferative activity against human PC-9 cells harboring harboring EGFR del (746 to 750) mutant assessed as reduction in cell viability; format: functional, cell-based
NCI-H1975 = assay: Antiproliferative activity against human NCI-H1975 cells harboring harboring EGFR L858R/T790M double mutant assessed as reduction in cell viability; format: functional, cell-based
[20] = tested on: Epidermal growth factor receptor (Homo sapiens), P00533 [L858R,T790M]; assay: In vivo inhibition of EGFR L858R/T790M double mutant in SCID mouse xenografted with human NCI-H1975 cells assessed as reduction in EGFR L858R/T790M double mutant phosphorylation at Y1068 residue at 50 mg/kg, po and measured after 8 hrs by MSD assay; format: functional, organism-based; how it was run: as §3
Plasma [21] = assay: Time during which free plasma concentration exceeds IC50 for inhibition of human EGFR T790M/L858R double mutant autophosphorylation in human NCI-H1975 cells xenografted in SCID mouse at 50 mg/kg, po
[22] = tested on: Epidermal growth factor receptor (Homo sapiens), P00533 [L858R,T790M]; assay: In vivo inhibition of EGFR L858R/T790M double mutant in SCID mouse xenografted with human NCI-H1975 cells assessed as reduction in EGFR L858R/T790M double mutant phosphorylation at Y1068 residue at 100 mg/kg, po and measured after 16 hrs by MSD assay; format: functional, organism-based; how it was run: as §3
[23] = Fraction unbound in SCID mouse plasma at 50 to 100 mg/kg,po and measured upto 16 hrs by LC-MS assay; format: ADME, organism-based; details: in vivo, dose 50-100 mg/kg
[24] = Volume of distribution at steady state in dog at 1 mg/kg,iv; format: ADME, organism-based, Canis lupus familiaris; details: in vivo, read-out: Vdss; how it was run: as §2
Plasma [25] = assay: Time during which free plasma concentration exceeds IC50 for inhibition of human EGFR T790M/L858R double mutant autophosphorylation in human NCI-H1975 cells xenografted in SCID mouse at 100 mg/kg, po
[26] = tested on: Epidermal growth factor receptor (Homo sapiens), P00533 [L858R,T790M]; assay: In vivo inhibition of EGFR L858R/T790M double mutant in SCID mouse xenografted with human NCI-H1975 cells assessed as reduction in ERK1/2 phosphorylation at 50 mg/kg, po and measured after 8 hrs by MSD assay; format: functional, organism-based; how it was run: as §3
[27] = Volume of distribution at steady state in mouse at 5 mg/kg,iv; format: ADME, organism-based; details: in vivo, read-out: Vdss; how it was run: as §2
[28] = tested on: Epidermal growth factor receptor (Homo sapiens), P00533 [L858R,T790M]; assay: In vivo inhibition of EGFR L858R/T790M double mutant in SCID mouse xenografted with human NCI-H1975 cells assessed as reduction in AKT phosphorylation at S473 residue at 50 mg/kg, po and measured after 8 hrs by MSD assay; format: functional, organism-based; how it was run: as §3

T2 sequence (P00533 25-1210 T790M/L858R limits assumed): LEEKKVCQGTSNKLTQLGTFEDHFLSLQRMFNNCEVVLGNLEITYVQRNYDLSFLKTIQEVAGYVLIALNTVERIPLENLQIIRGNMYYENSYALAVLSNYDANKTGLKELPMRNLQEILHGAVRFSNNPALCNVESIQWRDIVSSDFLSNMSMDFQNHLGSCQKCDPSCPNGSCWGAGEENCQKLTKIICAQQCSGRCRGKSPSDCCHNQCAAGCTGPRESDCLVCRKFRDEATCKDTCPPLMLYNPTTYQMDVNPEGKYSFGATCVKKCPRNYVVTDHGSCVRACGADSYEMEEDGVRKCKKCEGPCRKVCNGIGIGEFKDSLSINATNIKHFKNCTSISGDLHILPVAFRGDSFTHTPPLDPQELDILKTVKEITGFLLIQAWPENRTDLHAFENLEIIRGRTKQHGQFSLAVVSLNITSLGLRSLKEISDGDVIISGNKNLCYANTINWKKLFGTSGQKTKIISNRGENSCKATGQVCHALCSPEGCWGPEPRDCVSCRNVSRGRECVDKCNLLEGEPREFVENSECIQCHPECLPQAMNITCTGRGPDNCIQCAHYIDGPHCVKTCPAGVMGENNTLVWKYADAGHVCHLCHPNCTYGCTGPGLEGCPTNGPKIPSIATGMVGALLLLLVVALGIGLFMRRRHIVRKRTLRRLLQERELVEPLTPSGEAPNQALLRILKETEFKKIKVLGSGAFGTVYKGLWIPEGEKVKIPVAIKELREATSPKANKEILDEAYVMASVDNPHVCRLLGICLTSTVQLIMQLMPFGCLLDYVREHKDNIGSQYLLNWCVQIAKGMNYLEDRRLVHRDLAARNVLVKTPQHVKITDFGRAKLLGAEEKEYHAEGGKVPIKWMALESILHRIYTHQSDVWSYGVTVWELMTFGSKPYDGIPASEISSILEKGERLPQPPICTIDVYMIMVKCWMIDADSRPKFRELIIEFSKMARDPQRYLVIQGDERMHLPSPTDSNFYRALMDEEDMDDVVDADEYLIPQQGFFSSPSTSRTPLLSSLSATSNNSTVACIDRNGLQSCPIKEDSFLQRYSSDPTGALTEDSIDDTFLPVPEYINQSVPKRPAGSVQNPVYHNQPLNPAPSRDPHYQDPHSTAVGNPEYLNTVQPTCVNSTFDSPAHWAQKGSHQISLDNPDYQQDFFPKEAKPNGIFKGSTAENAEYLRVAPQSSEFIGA
Sequence of Epidermal growth factor receptor (Homo sapiens), P00533 [L858R,T790M] (P00533 whole entry T790M/L858R, looked up): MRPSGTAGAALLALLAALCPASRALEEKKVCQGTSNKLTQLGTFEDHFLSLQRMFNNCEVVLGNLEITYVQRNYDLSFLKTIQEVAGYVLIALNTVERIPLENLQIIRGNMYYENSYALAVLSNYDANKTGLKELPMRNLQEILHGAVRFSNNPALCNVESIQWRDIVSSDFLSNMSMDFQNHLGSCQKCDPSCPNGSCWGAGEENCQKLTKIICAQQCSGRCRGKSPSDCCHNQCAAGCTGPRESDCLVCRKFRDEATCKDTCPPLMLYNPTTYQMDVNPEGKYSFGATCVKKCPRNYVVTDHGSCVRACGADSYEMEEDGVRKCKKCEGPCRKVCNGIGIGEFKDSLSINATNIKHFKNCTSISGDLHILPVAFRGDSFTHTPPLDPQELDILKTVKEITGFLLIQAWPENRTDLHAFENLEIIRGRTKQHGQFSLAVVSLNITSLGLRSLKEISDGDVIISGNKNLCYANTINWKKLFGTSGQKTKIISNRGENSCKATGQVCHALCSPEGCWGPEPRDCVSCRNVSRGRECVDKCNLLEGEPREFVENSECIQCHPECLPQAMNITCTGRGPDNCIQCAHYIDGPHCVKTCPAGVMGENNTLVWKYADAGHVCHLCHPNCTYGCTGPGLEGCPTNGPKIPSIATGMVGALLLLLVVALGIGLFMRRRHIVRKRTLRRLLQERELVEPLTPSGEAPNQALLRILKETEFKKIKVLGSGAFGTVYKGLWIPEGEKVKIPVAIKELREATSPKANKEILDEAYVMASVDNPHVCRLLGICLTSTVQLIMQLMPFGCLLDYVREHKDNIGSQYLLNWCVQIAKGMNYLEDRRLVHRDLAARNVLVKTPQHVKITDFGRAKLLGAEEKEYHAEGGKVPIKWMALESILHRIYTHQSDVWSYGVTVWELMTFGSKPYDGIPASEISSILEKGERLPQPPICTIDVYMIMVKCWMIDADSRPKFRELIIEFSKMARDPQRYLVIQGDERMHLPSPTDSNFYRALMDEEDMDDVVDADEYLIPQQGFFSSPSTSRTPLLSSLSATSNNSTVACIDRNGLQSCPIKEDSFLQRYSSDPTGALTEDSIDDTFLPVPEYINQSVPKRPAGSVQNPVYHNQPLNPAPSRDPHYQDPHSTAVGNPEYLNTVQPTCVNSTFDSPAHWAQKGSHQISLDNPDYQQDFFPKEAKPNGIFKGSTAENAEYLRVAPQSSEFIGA
Sequence of Epidermal growth factor receptor (Homo sapiens, UniProt P00533, L858R) (P00533 25-1210 L858R limits assumed): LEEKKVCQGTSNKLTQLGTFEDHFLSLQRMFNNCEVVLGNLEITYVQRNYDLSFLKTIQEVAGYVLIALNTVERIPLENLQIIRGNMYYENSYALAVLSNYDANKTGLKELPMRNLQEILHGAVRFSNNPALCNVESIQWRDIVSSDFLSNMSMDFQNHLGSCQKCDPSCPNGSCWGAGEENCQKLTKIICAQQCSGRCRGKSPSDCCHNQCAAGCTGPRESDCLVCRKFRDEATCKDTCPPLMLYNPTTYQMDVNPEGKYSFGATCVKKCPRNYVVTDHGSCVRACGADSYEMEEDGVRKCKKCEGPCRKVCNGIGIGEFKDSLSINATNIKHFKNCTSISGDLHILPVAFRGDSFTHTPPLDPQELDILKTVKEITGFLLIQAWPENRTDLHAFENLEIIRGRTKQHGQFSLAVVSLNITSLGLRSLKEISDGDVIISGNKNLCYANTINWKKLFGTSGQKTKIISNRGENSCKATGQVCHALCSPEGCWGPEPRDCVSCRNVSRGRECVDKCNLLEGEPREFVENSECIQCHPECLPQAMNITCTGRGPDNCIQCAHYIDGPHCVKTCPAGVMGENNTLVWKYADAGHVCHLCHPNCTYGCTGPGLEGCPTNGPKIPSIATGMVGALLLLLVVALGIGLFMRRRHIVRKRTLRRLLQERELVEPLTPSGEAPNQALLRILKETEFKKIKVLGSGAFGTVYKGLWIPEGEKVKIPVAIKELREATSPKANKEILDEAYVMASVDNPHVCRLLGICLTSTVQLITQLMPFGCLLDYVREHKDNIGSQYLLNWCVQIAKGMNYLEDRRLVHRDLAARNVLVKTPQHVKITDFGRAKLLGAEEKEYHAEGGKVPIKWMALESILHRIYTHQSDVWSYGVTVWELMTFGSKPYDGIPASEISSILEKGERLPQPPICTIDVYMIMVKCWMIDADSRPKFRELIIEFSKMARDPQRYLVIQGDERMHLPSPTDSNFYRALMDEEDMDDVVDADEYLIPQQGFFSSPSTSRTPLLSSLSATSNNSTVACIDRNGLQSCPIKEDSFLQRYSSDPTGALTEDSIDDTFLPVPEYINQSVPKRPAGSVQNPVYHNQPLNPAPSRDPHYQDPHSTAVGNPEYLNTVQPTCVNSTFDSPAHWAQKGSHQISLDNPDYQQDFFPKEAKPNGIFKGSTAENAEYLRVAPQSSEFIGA

IC50 [1] [nM]	IC50 [2] [nM]	IC50 [3] [nM]	Papp A→B [4] [×10⁻⁶ cm/s]	CLhep predicted [5] [mL/min/kg]	solubility kinetic at 24 h, 100 µM [6] [µM]	CLhep predicted [7] [mL/min/kg]	IC50 [8] [nM]	Ki [9] [nM]	Ki [10] [nM]	Ki [11] [nM]	Ki [12] [nM]	Ki [13] [nM]	SMILES	also measured
580	40	15	19	9.9	2 (≈ 1.1 µg/mL)	7.8	57						CC[C@@H](C)n1nc(N2CC(C(C)(C)O)C2)c2cnc(Nc3ccnc(-c4cnn(S(=O)(=O)C5CC5)c4)n3)cc21	
								3.5	38	126	324		Cc1nc2cnc(Nc3ccnc(-c4cnn(S(C)(=O)=O)c4)n3)cc2n1C(C)C	
			26		3 (≈ 1.23 µg/mL)			27	323	363	167	5.3	COC1CCN(c2nccc(Nc3cc4c(cn3)c(C(N)=O)cn4C(C)C)n2)CC1	
			4.5		< 1			0.35	1.2	4.1	7.8	1.1	CC(C)n1cc(C(N)=O)c2cnc(Nc3ccnc(-c4cnn(S(=O)(=O)C5CC5)c4)n3)cc21	
96	19	8.1	8.1	10	3 (≈ 1.53 µg/mL)	13	28				2	< 0.6	CC(C)n1nc(N2CC(CO)C2)c2cnc(Nc3ccnc(-c4cnn(S(=O)(=O)C5CC5)c4)n3)cc21	
											> 100		COC1CCN(c2nccc(Nc3cc4c(cn3)c(C(N)=O)nn4C(C)C)n2)CC1	
218	27	8	8.9	3.8	2 (≈ 1.1 µg/mL)	2.7	33						CC[C@H](C)n1nc(N2CC(C(C)(C)O)C2)c2cnc(Nc3ccnc(-c4cnn(S(=O)(=O)C5CC5)c4)n3)cc21	clearance [14]: 13 mL/min/kg; inhibition [15]: Active; inhibition [16]: Active; bioavailability [17]: 19%; clearance [18]: 104 mL/min/kg; bioavailability [19]: 30%; IC50 (PC-9): 151 nM; IC50 (NCI-H1975): 361 nM; inhibition [20]: Active; T>IC50 (Plasma [21]): 8 h; inhibition [22]: Active; Fu [23]: 0.009; Vd [24]: 6.9 L/kg; T>IC50 (Plasma [25]): 16 h; inhibition [26]: Active; Vd [27]: 3.4 L/kg; inhibition [28]: Active
210	32	10	20	8.9	< 1	7.1	130				7	< 0.6	CC(C)n1nc(N2CC(C(C)(C)O)C2)c2cnc(Nc3ccnc(-c4cnn(S(=O)(=O)C5CC5)c4)n3)cc21	
								41	1800	608	896	3.6	CO[C@H]1CCN(c2nccc(Nc3cc4c(cn3)nc(C)n4C(C)C)n2)C[C@H]1F	
											1200	34	Cc1nc2cnc(Nc3ccnc(-c4cnn(CC5CC5)c4)n3)cc2n1C(C)C	
3900	64	14	16	13	2 (≈ 0.879 µg/mL)	8.4	80				8.2	0.79	CC(C)n1nc(N)c2cnc(Nc3ccnc(-c4cnn(S(=O)(=O)C5CC5)c4)n3)cc21	
			12	7	1 (≈ 0.524 µg/mL)	7.7							CC(C)n1nc(N2CCC(O)CC2)c2cnc(Nc3ccnc(-c4cnn(S(=O)(=O)C5CC5)c4)n3)cc21	
> 10000	2400	910	3.9	8.5	< 1	15	3000				< 531		CC(C)c1nn(C(C)C)c2cc(Nc3ccnc(-c4cnn(S(=O)(=O)C5CC5)c4)n3)ncc12	
			4.6		11 (≈ 6.06 µg/mL)			1.6	1.4	3.8	3.4	1.2	CC(C)n1cc(C(=O)NC2CCOCC2)c2cnc(Nc3ccnc(-c4cnn(S(=O)(=O)C5CC5)c4)n3)cc21	
			19	5.2		9		43	1300	1100			Cc1nc2cnc(Nc3ccnc(N4CC[C@H](O)[C@H](F)C4)n3)cc2n1C(C)C (racemic)	
850	74	19	12	9.3	1 (≈ 0.51 µg/mL)	6.7	76				10	2.1	CC(C)n1nc(N2CCOCC2)c2cnc(Nc3ccnc(-c4cnn(S(=O)(=O)C5CC5)c4)n3)cc21	
			21	7.7		4		1.8	12	43	55		Cc1nc2cnc(Nc3ccnc(-c4cnn(S(=O)(=O)C5CC5)c4)n3)cc2n1C(C)C	
			2.3		7 (≈ 3.66 µg/mL)			2	2	6.4	4.6	1.1	CC(C)n1cc(C(=O)NC2COC2)c2cnc(Nc3ccnc(-c4cnn(S(=O)(=O)C5CC5)c4)n3)cc21	
